Series [1] deals with T1, Prothrombin (Homo sapiens, UniProt P00734). In words: Competitive inhibition of human thrombin using S-2366 as substrate. Summed up: (§1)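 Ki values were calculated from the IC50 values measured in the enzyme screening assays.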
Series [2] has as its target T2, Vitamin K-dependent protein C (Homo sapiens, UniProt P04070). In words: Competitive inhibition of human APC using S-2366 as substrate. Put shortly:
as §1

For series [3], the species on record is Homo sapiens. The series can be described thus: Selectivity ratio of IC50 for human thrombin to IC50 for human APC.
Series [4] deals with T1, Prothrombin. In words: Inhibition of human thrombin using S-2366 as substrate preincubated for 300 seconds followed by substrate addition measured after 40 mins by spectrophotometric analysis.
In series [5] the target is T2, Vitamin K-dependent protein C. In words: Inhibition of human APC using S-2366 as substrate preincubated for 300 seconds followed by substrate addition measured after 40 mins by spectrophotometric analysis.
Series [6] concerns the target T3, Coagulation factor XI (Homo sapiens, UniProt P03951). The series can be described thus: Competitive inhibition of human coagulation factor 11a using S-2366 as substrate. Put shortly:
as §1

The target of series [7] is T4, Coagulation factor X (Homo sapiens, UniProt P00742). The series can be described thus: Competitive inhibition of human coagulation factor 10a using S-2765 as substrate. Summed up:
as §1

Series [8] concerns the target T3, Coagulation factor XI. In words: Inhibition of human coagulation factor 11a using S-2366 as substrate preincubated for 300 seconds followed by substrate addition measured after 40 mins by spectrophotometric analysis.
In series [9] the target is T4, Coagulation factor X. The series can be described thus: Inhibition of human coagulation factor 10a using S-2765 as substrate preincubated for 300 seconds followed by substrate addition measured after 40 mins by spectrophotometric analysis.
Series [10] concerns Plasma. The series can be described thus: Antifibrinolytic activity in human citrated plasma assessed as prolongation of clot-lysis time at 28 uM by spectrophotometric analysis. In kind it is functional, cell-free. Summed up:
(§2)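 Citrated plasma from healthy volunteers. Tissue plasminogen activator was added to start plasmin generation, and clot-lysis time was recorded with test compound present (n = 2).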

Series [11] has as its target T5, Coagulation factor VII (Homo sapiens, UniProt P08709).
T5 sequence (P08709 whole entry): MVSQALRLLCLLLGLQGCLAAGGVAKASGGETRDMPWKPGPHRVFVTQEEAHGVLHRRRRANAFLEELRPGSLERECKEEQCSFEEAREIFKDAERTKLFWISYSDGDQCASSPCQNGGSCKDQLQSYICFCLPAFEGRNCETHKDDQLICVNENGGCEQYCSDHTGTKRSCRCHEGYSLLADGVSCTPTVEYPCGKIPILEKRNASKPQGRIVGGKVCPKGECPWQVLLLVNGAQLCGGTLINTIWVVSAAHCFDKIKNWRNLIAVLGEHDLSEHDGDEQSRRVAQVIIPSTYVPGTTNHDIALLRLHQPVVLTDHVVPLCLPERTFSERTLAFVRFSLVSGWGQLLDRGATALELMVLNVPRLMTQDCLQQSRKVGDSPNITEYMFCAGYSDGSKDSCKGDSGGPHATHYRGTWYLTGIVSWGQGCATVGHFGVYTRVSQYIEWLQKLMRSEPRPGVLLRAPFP
The series can be described thus: Competitive inhibition of human coagulation factor 7a using spectrozyme as substrate. Summed up: as §1

For series [12], the target named is T5, Coagulation factor VII. The series can be described thus: Inhibition of human coagulation factor 7a using spectrozyme as substrate preincubated for 300 seconds followed by substrate addition measured after 40 mins by spectrophotometric analysis in presence of tissue factor.
A short description of series [13]: Lipophilicity, log D of the compound at pH 7.4 by chromatographic method. In kind it is physicochemical. As to conditions: buffer.
The target of series [14] is Coagulation factor IX (Homo sapiens) (UniProt P00740). In words: Inhibition of coagulation factor 9a (unknown origin)-mediated hydrolysis of Z-D-Arg-Gly-Arg-pNA at 100 uM relative to control.
In series [15] the test system is Plasma. In words: Antifibrinolytic activity in human citrated plasma assessed as prolongation of clot-lysis time at 101 uM by spectrophotometric analysis. The format is functional, cell-free. Put shortly:
as §2

Each structure is given as a SMILES string. Activity calls are given as the source filed them. The rule behind the calls is not given here.

As for `N#Cc1ccc(CC(NC(=O)[C@@H](CC2CCCCC2)NCC(=O)O)C(=O)NCc2ccc(C(=N)N)cc2)cc1` (mixture of isomers), the Ki in [1] turned out to be 2 µM; in series [2], 1.1 µM. Moreover, the Ratio IC50 in series [3] was determined as 5.4. In addition, the IC50 in series [4] and in series [5] was 3.8 µM in each case.

As for `N=C(N)c1ccc(CNC(=O)C(Cc2ccc(CN)cc2)NC(=O)[C@@H](CC2CCCCC2)NCC(=O)O)cc1` (mixture of isomers), the Ki in [6] is 19 µM; in series [7] it was 14 µM; in series [1], 2 µM; in series [2] it was 0.3 µM. In addition, the IC50 in series [8] was 43 µM; in [9], 42 µM; in series [4], 3.7 µM; in [5] it was 1.1 µM. Also, in series [3], the Ratio IC50 was found to be 3.3.

In the case of `N=C(N)c1ccc(CNC(=O)C(CCC2CCNCC2)NC(=O)[C@@H](CC2CCCCC2)NCC(=O)O)cc1` (mixture of isomers), in series [10], the outcome was Active. Moreover, the Ki was > 100 µM in [11]; > 19 µM in series [6]; > 43 µM in [7]; 12 µM in [1]; 0.3 µM in series [2]. The IC50 in series [12] is > 133 µM; in series [8], > 44 µM; in [9] it was > 130 µM; in series [4], 22 µM; in series [5] it was 0.92 µM. Besides, the chromatographic logD in [13] is < 0. The inhibition result in series [14] is “inactive”. The Ratio IC50 in [3] turned out to be 23.

Take `N=C(N)c1ccc(CNC(=O)[C@H](Cc2ccc(N)cc2)NC(=O)[C@@H](CC2CCCCC2)NCC(=O)O)cc1`: the Ki was 0.3 µM in [6], > 15 µM in [7], 0.5 µM in [1] and 0.04 µM in [2]. Also, the half-maximal inhibitory concentration (IC50) in [8] was 0.58 µM; in series [9], > 44 µM; in series [4] it was 0.9 µM; in [5] it was 0.13 µM. Further, the Ratio IC50 in series [3] is 6.9.

In the case of `N=C(N)c1ccc(CNC(=O)[C@H](Cc2ccc3ccccc3c2)NC(=O)[C@@H](CC2CCCCC2)NCC(=O)O)cc1`, the figures for the Ki in series [1] and in series [2] were 3 µM and 0.3 µM, respectively. Also, the Ratio IC50 in series [3] was 5.3. Besides, the half-maximal inhibitory concentration (IC50) is 5.2 µM in series [4] and 0.98 µM in [5].

In the case of `N=C(N)c1ccc(CNC(=O)C(CC2CCNCC2)NC(=O)[C@@H](CC2CCCCC2)NCC(=O)O)cc1` (mixture of isomers), the figures for the Ki in series [1] and in series [2] were 6 µM and 0.4 µM, respectively. In addition, the Ratio IC50 in series [3] was found to be 9.1. In addition, the figures for the IC50 in series [4] and in series [5] were 12 µM and 1.3 µM, respectively.

With `N=C(N)c1ccc(CNC(=O)C2(NC(=O)[C@H](NCC(=O)O)C3CCCCC3)Cc3ccccc3C2)cc1`, in [15], the result was Active. Moreover, the Ki in series [11] is 7 µM; in [6], > 19 µM; in [7], 16 µM; in series [1], 19 µM; in [2], 0.5 µM. The IC50 was 8.9 µM in [12]; > 44 µM in series [8]; 48 µM in series [9]; 36 µM in [4]; 1.7 µM in [5]. The compound also gave a chromatographic logD in series [13] of 0.93. The inhibition in [14] was determined as 40%. The Ratio IC50 in series [3] was 21.

Take `N=C(N)c1ccc(CNC(=O)[C@H](CC2CCCN2)NC(=O)[C@@H](CC2CCCCC2)NCC(=O)O)cc1` (mixture of isomers): the results for the Ki in series [1] and in series [2] were 4 µM and 1.6 µM, respectively. For the same compound, in series [3], the Ratio IC50 came to 1.3. The IC50 came to 7 µM in series [4] and 5.6 µM in series [5].

`N=C(N)c1ccc(CNC(=O)[C@@H](NC(=O)[C@@H](CC2CCCCC2)NCC(=O)O)C2CCNCC2)cc1`: the Ki in series [6] was > 19 µM; in [1], 14 µM; in series [2], 0.9 µM. In addition, the IC50 in [8] is > 44 µM; in [4] it was 26 µM; in [5], 3.1 µM. Also, in series [3], the Ratio IC50 came to 8.4.

For `N=C(N)NCCC[C@H](NC(=O)[C@H](N)C1CCCCC1)C(=O)NCc1ccc(C(=N)N)cc1`, the results for the Ki in [1] and in [2] were 1 µM and 0.5 µM, respectively. In addition, the Ratio IC50 in [3] stood at 1.2. Further, the IC50 in series [4] amounted to 1.9 µM; in series [5] it was 1.6 µM.

With `N=C(N)c1ccc(CNC(=O)[C@H](Cc2ccccc2)NC(=O)[C@@H](CC2CCCCC2)NCC(=O)O)cc1`, the Ki in series [1] turned out to be 3 µM; in series [2] it was 0.2 µM. Further, the Ratio IC50 in series [3] was 9.1. Also, the half-inhibitory concentration (IC50) in series [4] came to 6.1 µM; in series [5] it was 0.67 µM.

On to `N=C(N)c1ccc(CNC(=O)[C@H](Cc2ccc(O)cc2)NC(=O)[C@@H](CC2CCCCC2)NCC(=O)O)cc1`, for which the Ki in series [6] was 0.8 µM; in series [7], 8 µM; in series [1] it was 2 µM; in series [2], 0.1 µM. The chromatographic logD in series [13] was 0.02. Also, the IC50 in series [8] is 1.9 µM; in [9] it was 23 µM; in series [4], 3.9 µM; in series [5] it was 0.26 µM. For the same compound, the Ratio IC50 in series [3] amounted to 15.

Take `N=C(N)c1ccc(CNC(=O)[C@@H]2CCN2C(=O)[C@H](NCC(=O)O)C2CCCCC2)cc1`: the IC50 in [12] was determined as 3.3 µM; in [8], 20 µM; in series [9] it was 21 µM; in series [5], 1.3 µM.

On to `N=C(N)NCCC[C@H](NC(=O)[C@@H](CC1CCCCC1)NCC(=O)O)C(=O)NCc1ccc(C(=N)N)cc1`, for which the Ki in series [1] came to 1 µM; in series [2], 0.1 µM. In addition, the Ratio IC50 in [3] came to 2.8. The IC50 turned out to be 1.3 µM in series [4] and 0.47 µM in series [5].

In the case of `N=C(N)c1ccc(CNC(=O)C(CCC2CCNCC2)NC(=O)[C@@H](NCC(=O)O)C2CCCCC2)cc1` (mixture of isomers), the Ratio IC50 in [3] is 1. The IC50 in series [4] and in [5] was > 44 µM each time.

For `N=C(N)c1ccc(CNC(=O)C(CCC2CCNCC2)NC(=O)[C@H](N)CC2CCCCC2)cc1` (mixture of isomers), the Ki in series [1] was 15 µM; in series [2], 0.9 µM. Moreover, in series [3], the Ratio IC50 stood at 8.9. For the same compound, the IC50 in series [4] is 28 µM; in series [5], 3.1 µM.

On to `N=C(N)c1ccc(CNC(=O)[C@@H](CC2CCCN2)NC(=O)[C@@H](CC2CCCCC2)NCC(=O)O)cc1` (mixture of isomers), for which the Ratio IC50 in series [3] came to 1. Also, the IC50 in series [4] and in series [5] was > 44 µM in each case.

`N=C(N)NCCC[C@H](NC(=O)[C@@H](CC1CCCCC1)NCCC(=O)O)C(=O)NCc1ccc(C(=N)N)cc1`: the Ki in series [6] was > 19 µM; in series [1] it was 3 µM; in series [2], 0.8 µM. Also, the IC50 in series [8] was > 44 µM; in series [4], 5.2 µM; in series [5], 2.8 µM. Further, the Ratio IC50 in series [3] came to 1.8.

Regarding `N=C(N)c1ccc(CNC(=O)[C@H](Cc2cccc3ccccc23)NC(=O)[C@@H](CC2CCCCC2)NCC(=O)O)cc1`, the Ki in series [1] came to 6 µM; in series [2], 0.3 µM. The compound further gave a chromatographic logD in series [13] of 1.97. For the same compound, the Ratio IC50 in series [3] came out at 11. Also, the IC50 in series [4] is 12 µM; in series [5] it was 1.1 µM.

The values above are taken from ChEMBL document CHEMBL3112440, “Design, synthesis, and SAR of a series of activated protein C (APC) inhibitors with selectivity against thrombin for the treatment of haemophilia” (Bioorg Med Chem Lett, 2014).
